Bioassay records from PubChem.
AP complement: alternative pathway complement inhibition, orthogonal assay | Human serum alternative complement pathway, LPS-coated ELISA, C3 deposition; tested in compound mixtures | inhibition, % at 5 µM | 62,000 tested, 0.08% active | AID 1235;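 active means inhibition above 30% in each of the two pooled mixtures holding the compound, so the lower value exceeds 30%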;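 further: 0% = serum in Mg-EGTA without compound and 100% = EDTA serum blank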
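Medium: diluted human serum in Mg2+-EGTA GVB++. Assay system: human serum complement alternative pathway, C3 deposition onto LPS. Also added: Plate-bound LPS. Technique: Anti-C3 ELISA, OD 450 nm. Measure: percent inhibition. Incubation: 1 h at 37 °C. Dosing: 5 µM each compound, pools of ten, 50 µM per pool.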
WNV NS2B-NS3 inh: inhibitors of West Nile virus NS2B-NS3 protease; z-score (test concentration not listed); WNV NS2B-NS3 protease, fluorogenic substrate Ex360/Em465; hits give low values; 65,000 tested, 0.18% active; in the data active means z-score below about -3
Target sequence (P06935 1371-1501 limits assumed): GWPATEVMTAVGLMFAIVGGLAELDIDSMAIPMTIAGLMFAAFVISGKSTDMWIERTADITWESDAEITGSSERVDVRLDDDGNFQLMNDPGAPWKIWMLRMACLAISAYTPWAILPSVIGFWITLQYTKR
Target sequence (P06935 1502-1679 limits assumed): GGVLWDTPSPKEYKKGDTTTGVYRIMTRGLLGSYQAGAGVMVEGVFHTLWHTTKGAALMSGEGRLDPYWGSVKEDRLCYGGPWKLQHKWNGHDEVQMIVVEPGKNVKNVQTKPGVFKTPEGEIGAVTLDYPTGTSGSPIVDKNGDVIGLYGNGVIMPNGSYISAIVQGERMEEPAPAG
M1 antag: M1 muscarinic receptor (rat) antagonism. P08482. CHO-M1 cells, Fluo-4 calcium, ACh EC80 antagonist mode; hits give low values. B-score at 10 µM. 64,000 tested, 3.4% active. AID 628;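 active means calcium fluorescence response, raw or row-and-column corrected B-score, differing from the plate sample mean either way at a set confidence level, mostly lower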
M1 agonist: M1 muscarinic receptor agonism | CHO-M1 cells, Fluo-4 calcium fluorescence, agonist mode; hits give high values | B-score at 10 µM | 64,000 tested, 3% active | AID 626;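 active means fluorescence rise, raw or as B-score row- and column-corrected plate score, outside the 99.7% band of its plate's samples, either direction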
Ecoli tolC: E. coli tolC mutant growth inhibition; growth inhibition, % at 10 µM (by protocol); E. coli BW25113 tolC mutant growth, OD615; 65,000 tested, 2.2% active;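 active means growth inhibition at or above a cutoff equal to the mean over every tested compound plus 3 SD, cut at about 60% in these data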;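 further: growth measured after 20 h incubation at 37 °C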
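Signal: optical density read at 615 nm; Assay system: E. coli ΔtolC::kan strain BW25113; Times: 20 h incubation with compound, 37 °C; Dosing: 10 µM final, single dose.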
Ecoli WT expand: growth inhibitors of E. coli BW25113 wild type. OD600 absorbance. growth inhibition, % at 100 µM. 98,000 tested, 0.15% active. AID 710;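 active means growth inhibition above about 50% at one test dose, limit read from the data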;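 further: growth measured after 20 h incubation at 37 °C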
* marks the source's active call; other numbers are inactive results; . = no result shown. Hits are enriched below; roughly 5.2% of the tested compounds scored in any of these assays.

SMILES	AP complement	WNV NS2B-NS3 inh	M1 antag	M1 agonist	Ecoli tolC	Ecoli WT expand
COCc1nnc(NS(=O)(=O)c2c(C)cc(C)cc2C)s1	.	.	.	.	.	-9
Clc1ccc(OCCCNCc2ccccc2)c(Br)c1	.	.	.	.	.	68*
COc1cc2c(cc1OC)C(C(=O)N1CCCC1)C(c1ccccc1F)N(C)C2=O (stereo not given)	9	0.09	-0.0072	-1.2	-5	3
CCCN(CCC)C(=O)c1ccc2c(c1)N(Cc1ccccc1)C(=O)CS2=O (stereo not given)	16	-0.6	-0.25	0.034	0	0
Cc1ccc2cc(C(c3nnnn3C3CCCC3)N(Cc3cccnc3)Cc3ccco3)c(=O)[nH]c2c1 (stereo not given)	-2	-0.25	-0.18	-0.18	65*	-16
CCOc1cccc(C2C(C(=O)c3ccc(C)o3)=C(O)C(=O)N2Cc2ccncc2)c1 (stereo not given)	3	0.69	0.047	0.54	4	1
CCCCCn1c(SCC#N)nc2cc(C(=O)NCC3CCCO3)ccc2c1=O (stereo not given)	18	-0.26	0.0015	2.5*	28	5
Cc1ccc(S(=O)(=O)N(C)Cc2ccc(-c3nnc4n3CCC4)cc2)cc1	7	-1	2.6*	0.57	9	-3
C/C(NCc1cccnc1)=C(\C#N)C(=O)NCc1ccccc1	5	0.05	2.2*	0.64	-12	-2
CC(C)C(NC(=O)CNC(=O)OC(C)(C)C)C(=O)NCc1ccccc1 (stereo not given)	20	-0.25	0.65	-2.1	-8	-1
O=C(NCC1CCCO1)c1onc(CSc2ccccc2F)c1C(=O)O (stereo not given)	.	.	.	.	.	0
COc1ccc2c(c1)OC13CCCCC1C2C(C(=O)c1ccccc1)C(=O)N3 (stereo not given)	.	.	.	.	.	-13
CCn1cc(Br)c(C(=O)Nc2ccc(C(=O)OC(C)C)cc2)n1	4	0.58	-0.92	-0.17	67*	2
CCOC(=O)c1c(C)[nH]c(C)c1C(=O)CSc1ncccn1	.	.	.	.	.	-1
O=C(CCn1c(=O)oc2ccccc21)NCCN1CCOCC1	-16	0.73	-0.7	0.14	-11	.
Fc1ccc2c(c1)C1C=CCC1C(c1cc3c(cc1Br)OCO3)N2 (stereo not given)	.	.	.	.	.	-10
Cc1ccc(N(CC(O)COCc2ccco2)S(=O)(=O)c2ccc(C)cc2)cc1 (stereo not given)	21	-1	0.31	-0.073	15	5
NC(N)=N/N=C/c1ccc(OCc2ccccc2)cc1	.	.	.	.	.	99*
O=C(Cn1c(CN2CCCCC2)nc2ccccc2c1=O)Nc1ccccc1	36*	0.13	-0.074	0.35	-5	-1
CCc1nnc(NC(=O)c2ccc(S(=O)(=O)N(CC(C)C)CC(C)C)cc2)o1	-4	1.9	0.61	1.1	99*	11
CSCSC1=C(C#N)C(c2ccccc2Cl)C(C(C)=O)=C(C)N1 (stereo not given)	4	1.1	-0.78	-0.61	63*	-11
Cc1cccc(OCCOc2ccc(/C=N/NC(=O)Cc3nnc(N)s3)cc2)c1	.	.	.	.	.	-12
CCOC(=O)C1CCN(S(=O)(=O)c2cccc(-c3cn4cc(Cl)ccc4n3)c2)CC1	.	.	.	.	.	-9
C=CCn1c(Cc2cccs2)nnc1SC/C=C/c1ccccc1	.	.	.	.	.	-5
CC(C)(C)OC(=O)N1CCC[C@H]1c1nnc(SCc2ccc(Cl)cc2Cl)o1	-2	0.83	-0.057	0.38	89*	9
SMILES	AP complement	WNV NS2B-NS3 inh	M1 antag	M1 agonist	Ecoli tolC	Ecoli WT expand
CN1CCN(c2nc(-c3ccccc3)c3cc(Cl)ccc3n2)CC1	2	0.42	-1	1.1	21	11
CC1CCCN(S(=O)(=O)c2ccc(NC(=O)Cn3nnc(-c4ccccc4F)n3)cc2)C1 (stereo not given)	-9	-0.57	-0.025	-1.7	64*	-11
CC1CCN(c2nc(-c3ccccc3)cc(C(F)(F)F)n2)CC1	-4	-0.67	-0.12	1.3	-14	-5
C=C(C)COc1ccc(-c2[nH]ncc2Oc2ccccc2OC)c(O)c1	-23	0.3	-0.17	-0.66	100*	17
Cn1c(=O)c2c(nc(SCC(=O)Nc3ccc(N4CCOCC4)c(Cl)c3)n2C)n(C)c1=O	6	0.24	-0.54	-0.12	-11	.
Cc1cc(N2CCCCCC2)nc2ccccc12	.	.	.	.	.	16
CCC1CCCCN1C(=O)c1cc(-c2ccc(Cl)c(Cl)c2)on1 (stereo not given)	-1	1.1	-1.2	-0.059	100*	-9
CCOc1ccc(Nc2nc(NCCN3CCOCC3)nc(OC)n2)cc1	9	-0.06	0.07	-0.63	-4	6
CSc1nnc(-c2sc3cc(C(F)(F)F)cnc3c2-c2ccccc2)n1C	.	.	.	.	.	10
CCN(CC)S(=O)(=O)c1ccc(C(=O)N2CCN=C2SCc2cccnc2)cc1	-9	-0.58	0.0017	-2.7	-16	3
Clc1ccc(Cn2ncc3c(N4CCCCC4)ncnc32)c(Cl)c1	-15	-0.61	-0.53	-0.58	73*	1
CCOC(=O)/C(C#N)=C1/C=CN(C)C(C)=N1	33*	-1.5	0.17	0.32	-11	1
Cc1cccc(-c2noc(CN(C(=O)c3ccc(Br)o3)C(C)C)n2)c1	11	-0.19	0.44	2.6	63*	-11
Cc1ccc(S(=O)(=O)NNc2nc3ccccc3nc2C(F)(F)F)cc1	.	.	.	.	.	6
Cc1cc(NC(=O)C2CCCCC2)nc2c1c(=O)oc1ccccc12	23	0.0052	0.4	-0.014	76*	2
CCn1cc(C(=O)NCc2ccc3c(c2)OCO3)c(=O)c2cc(F)c(N3CCN(C)CC3)cc21	17	-0.82	-1.3	-0.73	100*	100*
CCCOc1cccc(C2C(C(=O)c3ccc(C)o3)=C(O)C(=O)N2CCCN(C)C)c1 (stereo not given)	.	0.35	0.12	-0.49	-3	.
Cc1nnc(NCCc2ccccc2)n(N)c1=O	-3	-1.1	1.5*	0.071	-7	5
COc1ccc(OC)c(NS(=O)(=O)c2ccc3c(c2)CCC(=O)N3)c1	7	0.76	-0.15	-0.7	0	-5
CCC(C(=O)Nc1nccs1)(C(F)(F)F)C(F)(F)F	.	-1.7	-0.53	7.4*	8	-2
Cn1c(CSc2nnc(SCc3ccccc3)s2)nc2ccccc21	10	-1.1	-0.27	0.5	84*	-21
COc1ccc2c(c1)c(C(=O)CN1CCC(C(N)=O)CC1)c(C)n2C	.	.	.	.	.	5
c1ccc(Cn2nnc3c(N4CCOCC4)ncnc32)cc1	16	0.14	-0.82	0.14	1	6
CCCOC(=O)c1ccc(Oc2cn[nH]c2-c2ccc(OC)cc2O)cc1	4	0.82	0.4	-0.95	95*	-2
CCOC(=O)CS(=O)(=O)c1nc(-c2ccc(F)cc2)cc(C(F)(F)F)n1	12	1.4	0.051	4.4*	18	4
Cc1oc(-c2ccccc2Cl)nc1CS(=O)CC(=O)NCc1cccs1 (stereo not given)	.	.	.	.	.	0
O=C(O)CSc1nc(C(F)(F)F)cc(=O)n1-c1ccccc1	.	.	.	.	.	2
COCCn1c(-c2ccccc2F)n[nH]c1=S	-4	0.97	-0.33	0.98	-13	15
Cc1noc(C)c1C(=O)OCC(=O)NC(c1ccccc1)c1ccccc1	.	.	.	.	.	-7
CCCOC(=O)NC(CC)COC(=O)Nc1cccc(C)c1C (stereo not given)	8	-0.09	0.078	-0.28	-9	2
